An excerpt weighted towards active compounds, which were near 4% of everything screened.
FAS TE block = blocks the thioesterase domain of human fatty acid synthase | P49327 | recombinant FAS-TE, OMFH fluorogenic substrate, fluorescence endpoint | inhibition, % at 15 µM | 360,000 tested, 0.67% active;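 active means compounds whose normalised, plate-corrected inhibition of enzyme fluorescence in the single-dose primary screen is 50% or more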;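 further: 0% = DMSO with enzyme and 100% = substrate without enzyme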
hiPSC survival = hiPSC single-cell survival enhancement; 360,000 tested, 0.044% active; survival enhancement, % at 20 µM; ATPlite luminescence; 100% = ROCK inhibitor wells, 0% = DMSO; AID 602274; in the data active means survival enhancement above about 18%;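 further: cells exposed to compounds for 16 hours before the ATP read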
H9c2 protect = myocardial damage modulation in H9c2 cells. H9c2 cardiomyocytes, H2O2 injury protection, ATPLite, 2 h. protection from H2O2 cell death, % at 20 µM. 360,000 tested, 0.63% active. AID 588492;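 active means compounds giving at least 50% protection of heart cells from peroxide-induced death in the single-dose screen, raw or plate-pattern-corrected value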;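 further: 0% = DMSO wells with peroxide and 100% = DMSO wells without peroxide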
Arrestin-AP2 inh = human beta-arrestin and AP2 interaction inhibition; inhibition, % at 10 µM; FITC-arrestin peptide / GST-AP2 beads, flow cytometry; AP2 beta2 appendage carries R879A mutation; 340,000 tested, 0.31% active;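 active means inhibition above a set limit, near 3 SD of compounds lacking own fluorescence, cut at about 54% in these data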;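 further: plate controls were DMSO wells for no effect and 5 µM unlabelled arrestin peptide for full effect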
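Assay system: GST-AP2 R879A bound to glutathione beads, E. coli-expressed; Medium: PBS with 0.05% Tween 20 and 0.1% BSA; Also added: fluorescein-tagged arrestin peptide at 50 nM final; Timing: 12 min plus 1 h, RT; Measured by: flow cytometry, FL1 (488/535 nm); Evaluation: percent drop in bead-associated FITC signal.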
SENP1 FRET inh = inhibitors of human SENP1 SUMO protease catalytic domain. Q9P0U3. recombinant SENP1 catalytic domain, CyPet-SUMO1-YPet FRET cleavage. inhibition, % at 10 µM. 360,000 tested, 0.21% active;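 active means inhibition at least 30% at 10 µM, raw YFP signal under a set limit, fluorescence ratio 0.5 to 1.5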;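 further: 0% = enzyme with DMSO and 100% = no enzyme wells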
Target sequence (Q9P0U3 419-644 limits assumed): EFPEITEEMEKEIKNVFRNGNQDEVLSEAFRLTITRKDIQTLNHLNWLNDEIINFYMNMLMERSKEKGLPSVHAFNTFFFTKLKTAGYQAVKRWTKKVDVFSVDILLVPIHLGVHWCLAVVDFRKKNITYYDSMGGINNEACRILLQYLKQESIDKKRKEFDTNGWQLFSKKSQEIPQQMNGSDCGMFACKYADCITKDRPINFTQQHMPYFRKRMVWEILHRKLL
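material = recombinant human SENP1 catalytic domain, His6-tagged | quantity = 20 pM enzyme | reagent = 25 nM SUMO1 FRET substrate | compound dosing = 10 µM single point, 0.5% DMSO | timing = 50 min enzyme reaction, room temperature, light-protected | detection = FRET, CFP and YFP emission | control set = no-enzyme low, enzyme-DMSO high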
GRIN3A LBD mod = NR3A (human) ligand-binding domain modulation | 340,000 tested, 2.5% active | Tm shift relative to glycine control, % at 25 µM | NR3A LBD differential scanning fluorimetry, Tm shift; 0% = protein alone, 100% = glycine-bound protein;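 active means melting temperature shift of at least 10% of the positive control shift, at one fixed dose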
An asterisk follows results filed as active; nt = no result given.

SMILES | FAS TE block | hiPSC survival | H9c2 protect | Arrestin-AP2 inh | SENP1 FRET inh | GRIN3A LBD mod
COCCn1cnc2c(c1=O)c1nc3ccccc3nc1n2/N=C/c1cccc(OC)c1 | 10.6 | 0.8 | 51.8* | -20.7 | -4.2 | 2.9
O=C(CCNC(=O)N1CC(=O)Nc2ccccc21)NCc1cccc(C(F)(F)F)c1 | -4.8 | 3.5 | -2.6 | nt | -0.7 | nt
CN(C)c1ncnc2c1ncn2[C@H]1CN(Cc2ccc(Cl)cc2)C[C@@H](CO)O1 | -7.0 | -1.5 | 9.2 | nt | -2.1 | nt
CC1C(=O)N(Cc2cn(Cc3ccco3)nn2)CCS(=O)(=O)N1Cc1ccc(-c2cccc(N(C)C)c2)cc1 (stereo not drawn) | 35.9 | 0.3 | -20.0 | nt | 0.2 | nt
CN(C)CCC(Oc1ccccc1OCc1ccccc1)c1ccccc1 (stereo not drawn) | -5.5 | -0.7 | -3.7 | -7.2 | 0.6 | -1.2
CC(C)(C)NC(=O)C(c1ccc(C(F)(F)F)cc1)n1c(=O)c(-c2ccco2)nc2ccccc21 (stereo not drawn) | nt | nt | nt | nt | -28.0 | nt
O=[N+]([O-])c1cccc(/C=N\N=C2c3ccccc3-c3ccccc32)c1O | 35.8 | -1.9 | -23.6 | -0.3 | 1.6 | 14.1*
COCCCn1cc(CN2CC(N3CCN(CCO)CC3)CS2(=O)=O)nn1 (stereo not drawn) | -9.4 | -1.3 | nt | nt | 1.8 | nt
Nc1sccc1C(=O)NCc1ccccc1 | nt | nt | nt | nt | -61.7 | nt
O=c1c2ccccc2nc(-c2ccc(Cl)c(Cl)c2)n1O | -9.5 | 3.4 | 62.6* | 28.9 | 1.4 | -7.3
O=C1NC[C@H](CCCCN2C[C@H](Cc3ccc(O)cc3)N(CCc3ccc(O)cc3)C(=O)C2=O)N(Cc2ccccc2)C1=O | -2.2 | 1.1 | nt | nt | 1.6 | nt
O=C(NCC(c1cccnc1)N1CCN(c2ccccc2F)CC1)OCc1ccccc1 (stereo not drawn) | 3.0 | 0.1 | -4.2 | 1.5 | 0.5 | 11.7*
COc1ccccc1-c1nc2c(c(SCC(=O)N3CCCCC3)n1)Cc1c(CO)cnc(C)c1O2 | -0.3 | -0.2 | 37.3 | -4.1 | -0.7 | -2.4
CC(C)(C)NC(=O)C(C1CC1)n1c(=O)c(-c2ccco2)nc2ccccc21 (stereo not drawn) | nt | nt | nt | nt | -51.7 | nt
N#CCc1ccc(NC(=O)Nc2cccc3ccccc23)cc1 | -3.9 | -0.1 | -1.0 | 6.1 | 0.9 | 21.4*
COc1cccc(C(=O)N2CCC[C@H]2C(=O)N2CCC[C@H]2C(=O)NCc2ccccn2)c1 | -10.5 | 0.0 | nt | nt | 0.7 | nt
Cc1cccc(Cc2cccc(C)c2O)c1O | 2.4 | -0.5 | -7.0 | nt | 1.6 | -2.6
CCCCC#Cc1cncc(C(=O)NN)c1 | -2.8 | -0.2 | -13.0 | -9.1 | 3.9 | 0.0
COc1ccc(CNC(=O)C(c2cccs2)N(Cc2ccco2)C(=O)Cc2cccs2)cc1 (stereo not drawn) | 10.9 | 0.7 | 63.1* | -1.8 | -13.5 | 3.5
CCN(CC)S(=O)(=O)c1ccc2[nH]c(=O)cc(C(=O)NCC3CCCO3)c2c1 (stereo not drawn) | -3.4 | 0.2 | 2.4 | -6.5 | 1.3 | 16.8*
COc1ccc(NC(=O)Nc2nnc([C@@H]3C[C@H](O)[C@@H](CO)O3)s2)cc1 | -2.5 | 3.0 | 1.1 | nt | 3.3 | nt
CNC(=O)C1Cc2c(-c3ccc4c(c3)OCO4)ccnc2O1 (stereo not drawn) | -8.0 | 2.2 | 4.2 | nt | 0.8 | nt
O=c1c(O)c(-c2ccc(O)cc2)oc2cc(O)cc(O)c12 | 0.5 | -2.3 | 7.3 | 2.9 | 11.0 | 13.3*
CS(=O)(=O)c1ccc2nc(NC(=O)c3ccc(NS(=O)(=O)c4cccc([N+](=O)[O-])c4)cc3)sc2c1 | 4.5 | 0.4 | 4.2 | 27.8 | -1.2 | 15.9*
Cc1ccc(-c2c(C#N)c(N)n(-c3ccc(C)cc3)c(=O)c2C#N)cc1 | -4.5 | 0.4 | -7.1 | -4.1 | 1.5 | -1.0
SMILES | FAS TE block | hiPSC survival | H9c2 protect | Arrestin-AP2 inh | SENP1 FRET inh | GRIN3A LBD mod
Cc1ccc(/C=N/c2sc3c(c2C(N)=O)CCCC3)o1 | 2.2 | 3.7 | 9.5 | -21.2 | -1.9 | -1.7
O=C(C(=O)N1CCN(C(=O)OCc2ccccc2)CC1)c1cccnc1 | nt | nt | nt | nt | 1.7 | nt
CC(C)C[C@@H]1COc2cc(N(C)CCO)ccc2S(=O)(=O)N1 | -8.5 | 0.1 | nt | nt | 2.8 | nt
CC(C)[C@@H](C(=O)NC1CCN(Cc2ccccc2)CC1)N1C(=O)N2CCc3c([nH]c4ccccc34)[C@@]2(C)C1=O | 9.5 | -0.4 | 1.3 | -7.9 | -2.5 | 36.9*
CCOc1cccc(/C=N/Nc2ccc(S(=O)(=O)N(CC)CC)cn2)c1O | -5.3 | -1.2 | 56.6* | 16.7 | -3.6 | -5.9
O=C(Nc1ccccc1)c1cccc(NC(=O)c2ccco2)c1 | -1.5 | -0.5 | 0.3 | -20.6 | -0.7 | 5.9
COC(=O)c1ccc(C(C(=O)NCc2ccccc2)N(Cc2cccs2)C(=O)c2cnccn2)cc1 (stereo not drawn) | 11.8 | 1.2 | 76.3* | 9.4 | -5.8 | -3.6
CCc1ccc2nc(SCC(=O)N3CC(=O)Nc4ccccc43)c(C#N)cc2c1 | 17.7 | 2.7 | 0.4 | 7.3 | 31.8* | -0.4
CC(C)C[C@H]1COc2cccc(N3CCSCC3)c2S(=O)(=O)N1 | 2.4 | -0.2 | nt | nt | -0.4 | nt
Cc1cccc(-c2nc3c(c(SCC(=O)N4CCOCC4)n2)Cc2c(CO)cnc(C)c2O3)c1 | -0.7 | 0.3 | 51.0* | 1.9 | -7.7 | -3.4
O=C1/C(=C\c2ccc(O)cc2)SC(=S)N1Cc1ccccc1 | 1.4 | 1.0 | -11.4 | 3.4 | 58.9 | 34.0*
CCc1ccc2[nH]c3nc(N/N=C/c4cccc(O)c4)nnc3c2c1 | -1.9 | -0.6 | 23.2 | 3.3 | -6.8 | 17.6*
COc1cc(NS(=O)(=O)c2ccc(NC(=S)NC(=O)c3sc4cc(F)ccc4c3Cl)cc2)nc(OC)n1 | 4.1 | 0.6 | 0.7 | 8.7 | -9.7 | 17.1*
CCOC(=O)C(NC(=O)c1ccccc1)C(C)(C)SCc1ccccc1 (stereo not drawn) | 8.3 | -1.9 | -4.3 | 1.4 | -1.5 | 9.7
Cn1c2c(c(=O)n(C)c1=O)C(c1ccc(Br)cc1)Nc1ccccc1O2 (stereo not drawn) | 19.7 | 0.2 | 50.6* | 20.2 | 1.6 | -0.1
CC1=NN(c2ccc(Cl)cc2)C(=O)C1C(c1ccccc1O)c1c(C)[nH]n(-c2ccc(Cl)cc2)c1=O (stereo not drawn) | 21.5 | 0.7 | -25.2 | 1.9 | -0.4 | 255.3*
NC(=O)c1ccc(Cc2ncc(C(F)(F)F)cc2Cl)s1 | -4.0 | -0.8 | 8.5 | 9.3 | 1.5 | 8.0
CCN(CC)c1ccc(NC(=O)/C=C\c2ccccc2Cl)cc1 | 18.1 | -1.2 | -11.1 | 10.1 | 7.3 | 26.0*
COCCNC(=O)C1CCCN(C(=O)c2ccc3sccc3c2)CC1 (stereo not drawn) | -2.5 | 5.2 | 1.7 | nt | 3.8 | nt
O=C1NC[C@H](CCCCN2C[C@H](Cc3ccc(O)cc3)N(CCC3CCCCC3)C(=O)C2=O)N(CCC2CCCCC2)C1=O | 33.8 | 1.2 | nt | nt | 0.9 | nt
COc1ccc(OCC(O)Cn2c(Br)nc3c2c(=O)[nH]c(=O)n3C)cc1 (stereo not drawn) | -6.7 | 3.2 | 53.6* | -0.4 | -10.3 | -1.9
